Assay outcomes as filed in PubChem BioAssay.
The list is not random: actives were taken first. Their share in the collection is about 7.2%.
PLAP act: activators of human placental alkaline phosphatase | P05187 | purified PLAP enzyme, luminescent substrate read-out; stronger effect = higher value | activation fold at 20 µM | 1.2% of 96,000 active | AID 696; in the data active means activation fold above about 2
Target sequence (P05187 whole entry, looked up): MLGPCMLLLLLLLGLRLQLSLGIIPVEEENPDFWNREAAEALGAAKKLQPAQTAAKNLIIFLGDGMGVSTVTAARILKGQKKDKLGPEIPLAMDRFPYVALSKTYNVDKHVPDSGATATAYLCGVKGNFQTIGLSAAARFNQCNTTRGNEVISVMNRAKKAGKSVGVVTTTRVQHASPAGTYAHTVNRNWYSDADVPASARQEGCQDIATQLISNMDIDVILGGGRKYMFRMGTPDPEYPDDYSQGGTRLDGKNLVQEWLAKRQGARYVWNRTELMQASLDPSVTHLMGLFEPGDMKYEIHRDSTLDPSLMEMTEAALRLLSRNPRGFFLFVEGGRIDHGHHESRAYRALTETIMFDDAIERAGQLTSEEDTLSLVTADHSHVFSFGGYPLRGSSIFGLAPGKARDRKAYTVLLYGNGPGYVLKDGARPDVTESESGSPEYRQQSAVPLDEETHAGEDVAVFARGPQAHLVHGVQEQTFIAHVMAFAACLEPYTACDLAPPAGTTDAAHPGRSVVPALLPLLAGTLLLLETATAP
PostGolgi ctrl: inhibits growth of the yeast control strain | efflux-deficient yeast background strain, growth absorbance A615, 16 h | inhibition, % at 10 µM | 5% of 98,000 active | AID 738
Ecoli WT expand: growth inhibitors of E. coli BW25113 wild type; OD600 absorbance; growth inhibition, % at 100 µM; 0.15% of 98,000 active; AID 710;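 active means growth inhibition above about 50% at one test dose, limit read from the data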;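 further: growth measured after 20 h incubation at 37 °C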
PostGolgi yeast: growth inhibition of a yeast mutant, post-Golgi transport screen; inhibition, % at 10 µM; 0.9% of 98,000 active; AID 739; post-Golgi transport phenotypic cell assay;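 further: yeast cells grown in 1536-well plates; yeast grown about 18 h at 30C before absorbance read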
Ecoli tolC: blocks growth of E. coli BW25113 tolC mutant | OD615 | growth inhibition, % at 10 µM (by protocol) | 2.2% of 65,000 active;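 active means growth inhibition at or above a cutoff equal to the mean over every tested compound plus 3 SD, cut at about 60% in these data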;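 further: growth measured after 20 h incubation at 37 °C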
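Test system: tolC-deleted E. coli BW25113 | Medium: LB with kanamycin 50 µg/mL | Compound dosing: Single concentration, 10 µM final per compound | Schedule: 37 °C, 20 h exposure | Measured by: OD at 615 nm | Evaluation: Percent growth inhibition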
Of the large screens only hits and unclear results are named; the others gave an inactive call. Unless noted, no stated cut-off is given here; in the data, active means inhibition above about 30%; inactive means the rest.

COc1ccccc1-c1cc(C(F)(F)F)n2ncc(S(=O)(=O)c3ccccc3)c2n1	PostGolgi ctrl 46.0 (no result: Ecoli tolC)
CC(C)(C)c1ccccc1OCC(=O)NCCC(=O)O	none
CCN(Cc1ccccc1)C(=O)CCc1nc(-c2ccc(C)cc2)no1	PostGolgi ctrl 42, Ecoli tolC 88
Clc1ccc2[nH]c(-c3ccccc3)cc2c1	PostGolgi ctrl 42.4 (no result: Ecoli tolC)
Cn1c(Oc2ccccc2NCc2cccc(Br)c2)cc(=O)n(C)c1=O	PostGolgi ctrl 38 (no result: Ecoli tolC)
CCOC(=O)Cc1csc(NC(=O)CN2C(=O)c3ccccc3S2(=O)=O)n1	PLAP act 2.3
CCCn1c2ccccc2c2nc3ccccc3nc21	PostGolgi ctrl 40, Ecoli tolC 69
CCSc1c(C(=O)NC)ccc2c1C(=O)c1ccccc1C2=O	none (no result: Ecoli tolC)
CCn1nc([N+](=O)[O-])c(C(C#N)c2nc3cc(C(F)(F)F)ccc3s2)c(Cl)c1=O (centres undefined)	PostGolgi ctrl 35.5 (no result: Ecoli tolC)
O=C(Nc1nc(-c2ccccc2)c(-c2ccccc2)o1)c1ccc(F)cc1	PostGolgi ctrl 85, PostGolgi yeast 98 (no result: Ecoli tolC)
Cc1ccc(C(=O)N2CCN(c3ccc([N+](=O)[O-])c(NCc4ccco4)c3)CC2)cc1	none (no result: Ecoli tolC)
CCn1c2ccccc2c2cc(NC(C)=O)ccc21	none (no result: Ecoli tolC)
CC1CCN(S(=O)(=O)c2ccc3[nH]c(=O)cc(C(=O)O)c3c2)CC1	PostGolgi ctrl 31.1
O=C1CN(C(=O)c2cccs2)c2ccccc2N1	PostGolgi ctrl 32.7
C=CCc1cccc(CNc2nc3ccccc3n2C(C)C)c1O	PostGolgi ctrl 46.7
Cc1c(/C=C(\C#N)c2nn(-c3ccccc3)c(N)c2C#N)c2ccccc2n1Cc1ccc(F)cc1	none (no result: Ecoli tolC)
CCc1cc2c(NCCO)ncnc2s1	none
O=C(CSCc1cccc(Cl)c1)NCc1ccc2c(c1)OCO2	none (no result: Ecoli tolC)
c1coc(CNc2c3c(nc4ncnn24)CCCC3)c1	none
CCOC(=O)c1c(NC(=O)Cc2cccs2)sc2c1CCCC2	PostGolgi ctrl 37
CCOC(=O)N1CCC(NC(=O)c2cnc3n(c2=O)CCS3)CC1	none (no result: PLAP act, PostGolgi ctrl, Ecoli WT expand, PostGolgi yeast)
COc1ccc(OC)c(/C=N/NC(=O)CCCC(=O)Nc2cccc(Br)c2)c1	none (no result: Ecoli tolC)
CCn1c2ccccc2c2nnc(SCc3ccccc3)nc21	PostGolgi ctrl 61, Ecoli tolC 73
O=C(N=Nc1c(O)[nH]c2ccc(Br)cc12)c1ccccc1-n1cccc1	PostGolgi ctrl 37 (no result: Ecoli tolC)
O=[N+]([O-])c1ccccc1N/N=C\c1ccccc1Cl	none (no result: Ecoli tolC)
OCCOCCNc1ncnc2sc(-c3ccccc3)cc12	PLAP act 2.2 (no result: Ecoli tolC)
CCC1CCCCN1C1Sc2ccc(C(=O)OC)cc2NC1=O (centres undefined)	PostGolgi ctrl 40.1
Cc1ccc(Cn2ccc(=O)c(OCc3c(Cl)cccc3Cl)c2C)cc1	PostGolgi ctrl 48 (no result: Ecoli tolC)
COc1ccc(Cn2nnnc2C(c2cc3ccc(OC)cc3[nH]c2=O)N2CCC(C)CC2)cc1 (centres undefined)	none (no result: Ecoli tolC)
O=Cc1cn(-c2ccccc2)nc1-c1cc2cc(O)ccc2oc1=O	none (no result: Ecoli tolC)
Cc1c(NC(=O)c2ccc(F)cc2)c(=O)n(-c2ccccc2)n1C	none
O=C(NO)c1ccc(C(=O)N(C2CCCCC2)C2CCCCC2)cc1	PostGolgi ctrl 95.6, PostGolgi yeast 101.9
CCOC(=O)C1C(=O)C=C(c2ccc([N+](=O)[O-])cc2)CC1c1ccccc1 (centres undefined)	PostGolgi ctrl 38.0 (no result: Ecoli tolC)
CCC(=O)Nc1nnc(SCC(=O)c2ccc3c(c2)Cc2ccccc2-3)s1	none (no result: Ecoli tolC)
N#Cc1cn(-c2ccccc2)nc1-c1cc2ccccc2oc1=O	PostGolgi yeast 36.0
Cc1ccc2c(c1)-c1cc(C)nn1C(c1sccc1C)N2 (centres undefined)	PostGolgi ctrl 30.2
O=C1CCCC2=C1C(c1ccccc1)CC(=O)N2c1ccccc1 (centres undefined)	PostGolgi ctrl 34.5
CCOC(=O)Cn1nnc2c(sc3nc4c(c(-c5ccc(Cl)cc5)c32)CCC4)c1=O	PostGolgi ctrl 34 (no result: Ecoli tolC)
O=S(=O)(c1ccccc1)c1cnn2c(C(F)(F)F)cc(-c3ccccc3)nc12	none (no result: Ecoli tolC)
Cc1nc2cc(-c3cccc(F)c3)nn2c(N2CCOCC2)c1C	none (no result: PLAP act, PostGolgi ctrl, Ecoli WT expand, PostGolgi yeast)
Cn1cnc2c(sc3nc(N4CCOCC4)c4c(c32)CC(C)(C)OC4)c1=O	none (no result: PLAP act, PostGolgi ctrl, Ecoli WT expand, PostGolgi yeast)
COc1ccc(-c2cc3nc(C)cc(NCCO)n3n2)cc1	none
CCCCSCCCNC(=O)Nc1cccc(OC)c1	PostGolgi yeast 36
CCOC(=O)CS(=O)(=O)c1nc(-c2ccc(F)cc2)cc(C(F)(F)F)n1	PostGolgi ctrl 48.2
CCN(C1CCCCC1)S(=O)(=O)c1ccc(OC)c(C)c1	PostGolgi ctrl 35.5, Ecoli tolC 91.9
CO/N=C(/CNC(=O)c1ccc(Cl)cc1Cl)c1ccc(Cl)cc1	none (no result: Ecoli tolC)
CCc1ccc2c(c1)/C(=N/N(C)C(=S)NC)C(=O)N2	none (no result: Ecoli tolC)
